bCat KO growth = beta-catenin-lacking colon tumor cell growth suppression; HCT116 beta-catenin knockout viability, CellTiter-Glo, 60 h; hits give low values; viability, % at 10 µM; 1.5% of 140,000 active; AID 818;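 active = viability at or under a set limit, the compound median less 4 SD, cut at about 6% in these data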
Lung fibro prol = blocks proliferation of human lung fibroblasts. AID 719. viability, % at 10 µM. LL 47 human lung fibroblast viability, ATP luminescence; hits give low values. 1.1% of 85,000 active;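 active = viability at or below 50% in the single dose screen; inactive = viability above 50%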;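 also: compound exposure lasted 72 h before the ATP readout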
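Times – overnight cell rest, 72 h compound treatment at 37 °C · Test system – human lung fibroblast line LL 47, low passage · Amount – 1,150 cells in each well · Controls – cell-only wells, no compound · Doses – 0.1% DMSO in all compound wells · Measured by – CellTiter-Glo luminescence · Buffer or medium – IMEM plus 15% FBS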
HUVEC prolif 384 = blocks proliferation of human endothelial cells; HUVEC proliferation, CellTiter-Glo luminescence, 72 h; hits give low values; 1.1% of 86,000 active; viability, % at 10 µM (by protocol); AID 648;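 active = viability at or below 30%; inactive = viability above 30%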
PTEN del growth = suppresses growth of cells with PTEN deletion. HCT116 PTEN-null viability, CellTiter-Glo, 60 h; hits give low values. viability, % at 10 µM. 1.2% of 140,000 active;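 active = viability at or below a set limit, 4 SD under the median of all tested compounds, cut at about 3.7% in these data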;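 also: PTEN knockout HCT116 line with beta catenin targeted HCT116 as companion control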
H69AR inhibit = blocks growth of human H69AR lung tumor cells; H69AR lung tumor viability, ATP luminescence, 72 h; hits give low values; viability, % at 10 µM; 6% of 85,000 active; AID 598;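 active = viability at or below 40%; inactive = viability above 40%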;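 also: multidrug resistant small cell line overexpressing MRP-1 efflux transporter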
Each line names hits and unclear results; the compound was inactive in the other large screens. This excerpt belongs to a sample that is enriched for hits.

CCNC(=S)N(CCc1ccccc1C)Cc1cc2cc(OC)c(OC)cc2[nH]c1=O	none (no result: Lung fibro prol, HUVEC prolif 384, H69AR inhibit)
O=C(c1ccc(Cl)cc1)c1c[nH]cc1-c1ccccc1	none
Cc1cc(C)cc(OCC(=O)N2N=C(C(F)(F)F)CC2(O)C(C)(C)C)c1 (configuration not stated)	H69AR inhibit 33.5
Cc1ccc(C2CC(c3ccccc3)=NN2C(=O)CSc2nnc(-c3ccncc3)n2C)o1 (configuration not stated)	none (no result: Lung fibro prol, HUVEC prolif 384, H69AR inhibit)
N#CCCCN1C(=O)C(O)(CC(=O)c2ccc3c(c2)OCCO3)c2ccccc21 (configuration not stated)	none
O=C(CN1CCN(S(=O)(=O)c2ccc(Br)cc2)CC1)Nc1ccc2c(c1)OCCO2	H69AR inhibit 17.1
c1cnc2c(c1)ccc1cccnc12	bCat KO growth 6.0 (no result: Lung fibro prol, HUVEC prolif 384, H69AR inhibit)
COc1ccc(N(C(=O)c2cnccn2)C(C(=O)NC2CCCCC2)c2ccc(Cl)cc2)cc1 (configuration not stated)	none (no result: bCat KO growth, PTEN del growth)
CN1CCN(C2=Cc3ccc(Cl)cc3Sc3ccc(F)cc32)CC1	HUVEC prolif 384 3.8, H69AR inhibit 21
O=c1[nH]c2ccccc2n1CCCN1CCN(C(c2ccccc2)c2ccccc2)CC1	bCat KO growth 5.6, H69AR inhibit 27
C=C(C)CN1C(=O)C(O)(CC(=O)c2ccc3c(c2)OCCO3)c2ccccc21 (configuration not stated)	H69AR inhibit 39.0
Cc1nc(SCC(=O)OCc2ccccc2)c2c(=O)n(C)c(=O)n(C)c2n1	none
O=C(/C=C/c1cccc([N+](=O)[O-])c1)Nc1cccc(NC(=O)c2cccs2)c1	none (no result: Lung fibro prol, HUVEC prolif 384, H69AR inhibit)
Cc1ccccc1Sc1ncnc2onc(C)c12	none
Cc1cc(C)cc(Cn2ncc(Cl)c(Cl)c2=O)c1	bCat KO growth 1.9, PTEN del growth 1.6 (no result: Lung fibro prol, HUVEC prolif 384, H69AR inhibit)
CCN(CC)S(=O)(=O)c1ccc(-c2nnc(SCC(=O)N3CCc4ccccc43)o2)cc1	Lung fibro prol 35, H69AR inhibit 4.4 (no result: bCat KO growth, PTEN del growth)
C/C(CC1CC2=C(CC1(C)C)C(C)(C)CCC2)=N\NC(N)=S (configuration not stated)	H69AR inhibit 23
O=C(NCCCN1CCN(CCCNC(=O)c2ccc(F)cc2)CC1)c1ccc(F)cc1	none
Cc1ccc(Nc2cc(C)nc(-c3ccccc3O)n2)cc1	none
Cc1cc(C)n(-c2nc(NCCCO)c3c4c(sc3n2)CCCC4)n1	HUVEC prolif 384 17, H69AR inhibit 4.9
CC(C)CSc1nc2c(c(=O)[nH]c(=O)n2C)n1CCc1ccccc1	none
COc1ccc(S(=O)(=O)N2CCCN(S(=O)(=O)c3ccc(OC)c(C)c3)CC2)cc1C	H69AR inhibit 33
Cc1c(C(=O)O)cccc1-c1ccc(/C=N/Nc2ccc(Br)cc2)o1	none (no result: Lung fibro prol, HUVEC prolif 384, H69AR inhibit)
COc1ccc(-n2c(Cc3cccn3C)nnc2SCC(=O)Nc2cccc(OC)c2)cc1	H69AR inhibit 37
CN(C)c1oc(-c2ccc(Cl)cc2)nc1S(=O)(=O)c1ccccc1	none (no result: Lung fibro prol, HUVEC prolif 384, H69AR inhibit)
CCSc1nc2sc3c(c2c(=O)[nH]1)CCCC3	none
CCc1ccc2[nH]c(=O)c(CN(Cc3ccccc3OC)Cc3nnnn3Cc3ccco3)cc2c1	H69AR inhibit 12.4
Cc1ccc2cc(CN(Cc3ccc(F)cc3)Cc3nnnn3C3CCCC3)c(=O)[nH]c2c1	H69AR inhibit 36
CCCCOC(=O)CCn1c(=S)oc2ccccc21	none
C=CCNC(=O)C1CC(c2cccc(OC)c2)=NO1 (configuration not stated)	H69AR inhibit 2.8
C=CCNC(=O)c1c(Cl)nc(C)c([N+](=O)[O-])c1C	none (no result: Lung fibro prol, HUVEC prolif 384, H69AR inhibit)
Cc1ccc(-c2cc(-c3ccccc3[N+](=O)[O-])[nH]n2)c(O)c1	none (no result: Lung fibro prol, HUVEC prolif 384, H69AR inhibit)
Cc1cc(OCCNCCO)cc(C)c1Cl	none
Clc1ncnc2scc(C3COc4ccccc4O3)c12 (configuration not stated)	H69AR inhibit 7.0
CC1(C)Cc2ccccc2C(N/N=C/c2cccc(F)c2)=N1	none (no result: Lung fibro prol, HUVEC prolif 384, H69AR inhibit)
Cc1cc(C(=O)COC(=O)c2n[nH]c3ccccc23)c(C)n1C	none
COC(=O)C/C=C/[C@@H](C)[C@@H](/C=N/OCC[C@@H]1C=C[C@H](OC(C)=O)[C@@H](COC(C)=O)O1)NS(=O)(=O)c1ccc(C)cc1	none (no result: Lung fibro prol, HUVEC prolif 384, H69AR inhibit)
Cc1ccc(O)c(/C=N/NC(=O)C2=NNC(c3ccccc3)(c3ccccc3)C2)c1	Lung fibro prol 11.7, HUVEC prolif 384 4.0, H69AR inhibit 36.8
CCCNC(=O)c1c(N)n(-c2ccc3c(c2)OCO3)c2nc3ccccc3nc12	Lung fibro prol 7.6, H69AR inhibit 8.6
Cc1noc2ncnc(Sc3ccc(Cl)cc3)c12	H69AR inhibit 1.8
O=C(NC(=S)Nc1cc(-c2nc3ccccc3[nH]2)ccc1Cl)c1ccc2c(c1)OCO2	bCat KO growth 1.6, PTEN del growth 1.5 (no result: Lung fibro prol, HUVEC prolif 384, H69AR inhibit)
COc1c(N2CCN(C(=S)NCc3ccccc3)C(C)C2)c(F)cc2c(=O)c(C(=O)O)cn(C3CC3)c12 (configuration not stated)	H69AR inhibit 2.5
COC(=O)C1=C(C)NC(=O)CC1c1cc2c(cc1Br)OCO2 (configuration not stated)	none
O=C(c1c(O)c2ccccc2oc1=O)C1CCCCC1	none
CCOC(=O)c1cc2c(=O)n3cccc(C)c3nc2n(Cc2ccccc2Cl)c1=N	none (no result: bCat KO growth, PTEN del growth)
O=C(c1ccc(Cl)cc1)c1c[nH]c(C(=O)C(Cl)(Cl)Cl)c1	bCat KO growth 1.8, Lung fibro prol 44.1, PTEN del growth 2.5, H69AR inhibit 2.4
CCC1CCc2c(sc3nc(SCC(=O)NCc4ccco4)n(-c4ccccc4)c(=O)c23)C1 (configuration not stated)	H69AR inhibit 3.0
O=C(NC1CCCC1)c1sc(=S)n2c1[nH]c(=O)c1ccccc12	H69AR inhibit 22.4
CC1(C(=O)N(c2ccccc2)C(C(=O)NC2CCCC2)c2ccccn2)CC(=O)N=C2C=CC=CN21 (configuration not stated)	none
COc1ccccc1N1CCN(C(=O)c2oc3ccc(F)cc3c2C)CC1	none (no result: Lung fibro prol, HUVEC prolif 384, H69AR inhibit)
O=C(Oc1cccc2cccnc12)c1cccs1	bCat KO growth 4.1, Lung fibro prol 3.4, PTEN del growth 1.9, H69AR inhibit 1.6
CCc1nnc(NC(=O)Cn2nc(-c3ccccc3OC)ccc2=O)s1	none
Cc1cc(C)cc(-n2c(SCC(=O)Nc3cccc(S(=O)(=O)NC4=NCCCCC4)c3)nc3ccccc3c2=O)c1	none (no result: Lung fibro prol, HUVEC prolif 384, H69AR inhibit)
COCCCN(C(=O)c1ccco1)c1nc(-c2cc(OC)ccc2OC)cs1	none
O=C(NC1CCS(=O)(=O)C1)C12CC3CC(CC(C3)C1)C2 (configuration not stated)	none (no result: Lung fibro prol, HUVEC prolif 384, H69AR inhibit)
Cn1c(C(C#N)C(=O)Cc2cccc3ccccc23)nc2ccccc21 (configuration not stated)	none
COc1ccc(NC(=O)Nc2cccc([N+](=O)[O-])c2)cc1Cl	bCat KO growth 5.0 (no result: Lung fibro prol, HUVEC prolif 384, H69AR inhibit)
COc1ccc(-n2c(SCCC#N)nnc2-c2cc(Cl)ccc2OC)cc1Cl	H69AR inhibit 24.5
Nc1nc(SCC(=O)Nc2ccccc2Oc2ccccc2)n[nH]1	none (no result: Lung fibro prol, HUVEC prolif 384, H69AR inhibit)
COc1cc2c(C(=O)NCc3ccc4c(c3)OCO4)cn(CC(C)C)c(=O)c2cc1OC	Lung fibro prol 42.2
COc1ccc(N=C2S/C(=C\c3ccc(N4CCOCC4)o3)C(=O)N2CCc2c[nH]c3ccccc23)cc1	bCat KO growth 1.9, PTEN del growth 1.6 (no result: Lung fibro prol, HUVEC prolif 384, H69AR inhibit)
Cc1ccccc1OCc1nc(-c2ccc(NC(=O)c3ccc4c(c3)OCO4)cc2)no1	Lung fibro prol 29.9, H69AR inhibit 16.5
Cn1c2ccccc2c(=O)c2c(=O)n(C3CCCCC3)c(-c3ccco3)nc21	bCat KO growth 4.1, PTEN del growth 3.4 (no result: Lung fibro prol, HUVEC prolif 384, H69AR inhibit)
O=C(Nc1ccc(Cl)c([N+](=O)[O-])c1)C(Sc1ccccc1)c1ccccc1 (configuration not stated)	bCat KO growth 3.6, PTEN del growth 3.2 (no result: Lung fibro prol, HUVEC prolif 384, H69AR inhibit)

High-throughput results as filed in PubChem.
